Screening data (PubChem BioAssay)
Only some compounds are listed: those with a hit (about 1.5% of all), similar ones and a draw of the others.
CXCR6 block – inhibitors of human CXCR6 receptor. O00574. CHO-K1 PathHunter CXCR6 beta-arrestin, luminescence. inhibition, % at 20 µM. 360,000 compounds, 0.36% hits. AID 602244; in the data active = inhibition above about 34%, passing the limit was not always enough;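 also: antagonist mode with CXCL16 agonist at 10 nM final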
Target sequence (O00574 whole entry, looked up): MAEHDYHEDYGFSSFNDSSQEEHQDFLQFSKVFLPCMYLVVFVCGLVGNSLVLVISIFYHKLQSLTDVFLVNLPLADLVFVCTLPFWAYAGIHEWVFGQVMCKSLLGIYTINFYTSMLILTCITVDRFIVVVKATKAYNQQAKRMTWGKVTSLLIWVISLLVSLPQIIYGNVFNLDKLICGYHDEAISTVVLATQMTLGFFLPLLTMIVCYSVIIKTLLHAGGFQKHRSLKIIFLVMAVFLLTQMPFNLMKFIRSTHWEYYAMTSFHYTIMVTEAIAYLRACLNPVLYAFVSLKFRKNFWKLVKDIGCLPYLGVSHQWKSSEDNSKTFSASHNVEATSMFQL
APJ ag – activates the human apelin receptor APJ; AID 2520; activation, % at 20 µM; CHO-K1 APJ PathHunter beta-arrestin, luminescence; 0% DMSO wells, 100% apelin; 330,000 compounds, 0.11% hits; P35414;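 active = activation more than six SD over the plate average, tested at 20 µM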
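Incubation: overnight seeding, 90 min compound at 25 °C, 1 h detection; test system: PathHunter CHO-K1 APJ (AGTRL-1) beta-arrestin reporter cells; amount: 1000 cells/well; doses: one dose, 20 µM compound, 1% DMSO; measured by: beta-gal luminescence; measure: agonist-driven arrestin binding to APJ; benchmarks: negative DMSO alone, positive Apelin-13 at 10 nM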
CCR6 antagonist – CCR6 (human) receptor antagonism. CHO-K1 CCR6 PathHunter beta-arrestin, luminescence, CCL20-stimulated. inhibition, % at 20 µM. 340,000 compounds, 0.49% hits. AID 493098;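 active = compounds whose inhibition of the agonist-driven luminescence signal at 20 µM reaches about 50%, limit read from the data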;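 also: cells stimulated with CCL20 at 14 nM final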
Target sequence (P51684 whole entry, looked up): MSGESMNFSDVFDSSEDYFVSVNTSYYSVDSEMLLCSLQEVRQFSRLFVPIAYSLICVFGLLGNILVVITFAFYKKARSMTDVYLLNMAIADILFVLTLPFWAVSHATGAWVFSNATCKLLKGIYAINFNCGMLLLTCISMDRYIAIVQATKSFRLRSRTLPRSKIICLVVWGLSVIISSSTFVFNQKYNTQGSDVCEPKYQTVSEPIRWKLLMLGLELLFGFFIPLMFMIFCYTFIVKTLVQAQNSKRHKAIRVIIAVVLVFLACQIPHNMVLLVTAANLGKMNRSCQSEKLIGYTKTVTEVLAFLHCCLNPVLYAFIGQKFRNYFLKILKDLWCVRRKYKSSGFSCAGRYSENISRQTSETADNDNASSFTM
EBI2 antag – blocks human EBI2 receptor beta-arrestin signaling; P32249; EBI2 beta-arrestin recruitment, luminescence, 7a,25-OHC stimulated; inhibition, % at 5 µM; 360,000 compounds, 0.81% hits; in the data active = inhibition above about 38%;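 also: enzyme fragment complementation signal reports receptor beta-arrestin coupling in cells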
APJ antagonist – APJ receptor antagonism; P35414; CHO-K1 APJ beta-arrestin complementation, luminescence; inhibition, % at 20 µM; 330,000 compounds, 0.32% hits; AID 2521;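 active = inhibition above about 40% at 20 µM, limit read from the data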;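 also: cells challenged with 10 nM apelin-13 agonist together with compound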
Each line names hits and unclear results; the compound was inactive in the other large screens.

CCN(C(=S)Nc1ccc(OC(F)F)cc1)C1CCCCC1	EBI2 antag 47
Oc1ccc(N=Nc2nc(-c3ccccc3)c(-c3ccccc3)[nH]2)cc1	CXCR6 block 53, CCR6 antagonist 67, APJ antagonist 54
O=C1/C(=C\c2ccc(Cl)c(Cl)c2)CN(C(=O)CCN2CCOCC2)C/C1=C/c1ccc(Cl)c(Cl)c1	CCR6 antagonist 55.5, EBI2 antag 89.6 (no result: APJ ag, APJ antagonist)
O=C1c2cccc3cccc(c23)C(=O)N1CC1CCN(CC(O)COc2ccc3ccccc3c2)CC1 (centres undefined)	EBI2 antag 57
COc1cc(N=Nc2cccc(S(N)(=O)=O)c2)c2ccccc2c1N	CCR6 antagonist 66.7 (no result: APJ ag, APJ antagonist)
Cc1cc(Br)ccc1SCC(=O)N1CCN(S(=O)(=O)c2ccccc2)CC1	EBI2 antag 83
COc1ccc([C@H]2CC(=O)C=C(c3cc4ccccc4s3)C2)cc1	EBI2 antag 63
CCOC(=O)CN1C(=O)S/C(=C/c2cccc([N+](=O)[O-])c2O)C1=O	CCR6 antagonist 56
CCCCCC(=O)N1C[C@@H](O)[C@H](n2cc(COC(=O)c3ccccc3)nn2)C[C@@H]1c1ccc(Cl)cc1	none (no result: APJ ag, CCR6 antagonist, APJ antagonist)
COC(=O)C1=C(C)NC2=C(C(=O)CC(c3cccs3)C2)C1c1ccsc1 (centres undefined)	CCR6 antagonist 58 (no result: APJ ag, APJ antagonist)
CCCn1c(CNc2ccccc2O)nc2ccccc21	CCR6 antagonist 62
CC1=NNC(=O)/C1=C\c1cn(-c2ccccc2)nc1-c1ccc(Cl)cc1	APJ ag 38.0, EBI2 antag 90.9
COc1ccc(C(=O)Nc2nc3ccccc3s2)c(OC)c1	EBI2 antag 50
C/C(=C\C(=O)c1ccc(Br)cc1)NNC(=O)c1ccccc1	CCR6 antagonist 65
O=C(/C=C/c1ccccc1)c1cc(Br)ccc(=O)c1O	CCR6 antagonist 59
CC1CCN(Cc2c(C(=O)N/N=C/c3cc(Br)ccc3O)nnn2-c2nonc2N)CC1	none
Oc1ccc(/C=N/Nc2ccnc3cc(Cl)ccc23)c(O)c1	EBI2 antag 46
Cc1ccc(N=Nc2c(C)[nH]n(C(N)=S)c2=O)cc1	none
CC(=O)Nc1ccc(S(=O)(=O)N(C)c2ccccc2)cc1	none
C=CC(=O)N1C/C(=C/c2ccc(F)cc2)C(=O)/C(=C\c2ccc(F)cc2)C1	CXCR6 block 72, CCR6 antagonist 84, EBI2 antag 53 (no result: APJ ag, APJ antagonist)
Cc1ccc(CNC(=O)C2CCN(c3nc(C)cc(C)n3)CC2)cc1	none
Cc1ccc(/C=N/NC(=O)CNC(=O)c2cccc([N+](=O)[O-])c2C)o1	none
O=C(NC(=S)Nc1ccc(-c2ccc(CO)o2)cc1)c1cccs1	APJ antagonist 51
CN(C)C=Nc1ccccc1C1C=NNC1=O (centres undefined)	none (no result: CXCR6 block, CCR6 antagonist, EBI2 antag)
Cc1cc(C)c(C#N)c(SCC(O)CS(=O)(=O)Cc2ccccc2)n1 (centres undefined)	none
CCC(C)(NC(=O)c1ccccn1)C(=O)NC1CCCC1 (centres undefined)	none
COc1cc(/C=N/N=C2/C(=O)Nc3ccccc32)ccc1O	CCR6 antagonist 55.9
N#CCCN(C(=S)NC(=O)c1ccco1)c1ccccc1F	none
O=C(N=Nc1c(O)[nH]c2ccc([N+](=O)[O-])cc12)c1cc(-c2ccccc2Cl)nc2ccccc12	CCR6 antagonist 65
CNC(=S)N1N=C(c2ccc(C)cc2)CC1c1ccc(OC)c(OC)c1 (centres undefined)	none
C#CC(=O)N(c1cc(OC)ccc1OC)C(C(=O)NC1CCCC1)c1cccs1 (centres undefined)	EBI2 antag 50
Cn1cncc1C#Cc1ccc2cc(C3(O)CCCCC3)oc(=O)c2c1	none
CC(C)Nc1ccc(Cl)cc1[N+](=O)[O-]	none (no result: CXCR6 block, CCR6 antagonist, EBI2 antag)
COc1ccc(OC)c(S(=O)(=O)ON2C(=O)c3ccccc3C2=O)c1	CCR6 antagonist 57
CCN(CC(=O)NCc1cccs1)C(=O)c1cccc(S(=O)(=O)N(C)C)c1	none
CC(=NNc1ccc2ccccc2n1)c1ccccc1O	CXCR6 block 56.4 (no result: APJ ag, CCR6 antagonist, APJ antagonist)
COc1ccccc1/C=C/C(=O)/C=C/c1ccccc1O	EBI2 antag 44 (no result: APJ ag, APJ antagonist)
COc1ccc(NC(=O)C[C@H]2C(=O)N(c3ccc(Br)cc3)C[C@@H]2c2ccc(OC)cc2)cc1	none (no result: APJ ag, CCR6 antagonist, APJ antagonist)
O=C(COc1ccccc1)NNc1nc2c(F)cc(F)cc2s1	none
CCc1nnc(NC(=O)c2cccc(C(=O)Nc3nnc(CC)s3)n2)s1	CXCR6 block 52, CCR6 antagonist 73 (no result: APJ ag, APJ antagonist)
CCCCNc1c(-c2ccc(SC(C)CC)c(OC)c2)nc2ccc(C)cn12 (centres undefined)	EBI2 antag 55
CC(C)(C)OC(=O)N1CCC(C(=O)N[C@H](C(=O)O)c2ccccc2)(c2ccccc2)CC1	none
COC(=O)/C=C\C(C#N)(C#N)N=Cc1ccc(OC)cc1	CXCR6 block 65 (no result: APJ ag, APJ antagonist)
Cc1ccc(NC(=S)Nc2ccc(OC(F)F)c(Cl)c2)cc1F	none
O=C(CC(=O)c1ccccc1)CS(=O)(=O)c1ccccc1	none (no result: APJ ag, APJ antagonist)
Cc1cccc(NC(=O)[C@@H]2CCCN2S(=O)(=O)c2ccc(Cl)cc2)c1	none
CCOC(=O)c1ccc(N=Cc2nc(-c3ccccc3)oc2OC(C)=O)cc1	CCR6 antagonist 50.5
O=C(CC12CC3CC(CC(C3)C1)C2)NCc1ccc(F)cc1	none
COc1ccc(C2CC(c3ccc(Br)cc3)=NN2C(=S)Nc2ccccc2)cc1 (centres undefined)	none
COc1ccc(OC)c(S(=O)(=O)N2CCN(c3ccccc3)CC2)c1	none
Cc1cccc(NC(=O)COC(=O)Cc2cccs2)c1C	none
CC(C)(C)NC(=O)c1ccc2nsnc2c1	none
COc1ccc(N2C(=O)C(Cl)=C(Oc3cccc(OC)c3)C2=O)cc1	CCR6 antagonist 97
COc1cc(/C=C(/C#N)C(=O)NCCc2c[nH]c3ccccc23)ccc1OCc1ccccc1F	CCR6 antagonist 58
Cc1noc(C)c1NC(=O)Nc1cccc2c1O[C@H](CN(C)S(C)(=O)=O)[C@@H](C)CN([C@H](C)CO)C2=O	none
O=C(Nc1ccc(Oc2ccc(C(=O)O)c(C(=O)O)c2)cc1)c1cccs1	none
C=C(CN(C)C)C(=O)c1cc(C)ccc1C	CXCR6 block 96, CCR6 antagonist 108 (no result: APJ ag, APJ antagonist)
Cc1cccc(C)c1N(CC(=O)N1CCCC1)S(C)(=O)=O	none
Cc1ccnn1-c1ccc(C(=O)NCc2ccccc2CN2CCOCC2)cc1	none
O=C(Cn1cccc1C(=O)c1ccccc1)NCCCN1CCc2ccccc2C1	none
CCn1ccnc1CNC(=O)C1CCC(=O)N(Cc2ccccc2F)C1 (centres undefined)	none
Cn1c(C(=O)N2CCN(c3ccc(Cl)cc3)CC2)cc2c(=O)[nH]c3ccccc3c21	EBI2 antag 83
O=[N+]([O-])c1ccc(S(=O)(=O)c2cccc(C(F)(F)F)c2)nc1	CXCR6 block 47 (no result: CCR6 antagonist)
O=C1NC(=S)S/C1=C\C=C\c1ccc([N+](=O)[O-])o1	CCR6 antagonist 61 (no result: APJ ag, APJ antagonist)
CCN(C(=O)c1ccc(S(=O)(=O)N2CCCCC2)cc1)C1CCS(=O)(=O)C1 (centres undefined)	none
Cc1nnc(N=c2ssnc2Cl)o1	CCR6 antagonist 56, EBI2 antag 41
O=C(CCC1CCCN(Cc2ccncc2)C1)NCc1ccc(F)c(F)c1 (centres undefined)	none
